Compound activity deposited in PubChem BioAssay by The Scripps Research Institute Molecular Screening Center.
TCR CD3 inh: inhibitors of human TCR-CD3 interaction; 0.37% of 360,000 active; AID 651800; TAMRA-labeled TCR probe fluorescence, biochemical; inhibition, % at 9.4 µM; in the data active = inhibition above about 19%;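 note: recombinant mutant TCR 2C K166C tagged with TAMRA read by polarization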
SIAE primary: blocks human sialic acid acetylesterase. SIAE FP-Rh probe binding, fluorescence polarization. 0.69% of 370,000 active. inhibition, % at 9.66 µM. AID 1053197;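 active = inhibition above a cutoff: mean of compounds within the control limits plus 3 SD of those, cut at about 17% in these data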
DAGLB inh: diacylglycerol lipase beta (human) inhibition; 0.059% of 340,000 active; HEK293T DAGLB membrane lysate, EnzChek fluorogenic substrate; inhibition, % at 5.17 µM; Q8NCG7; AID 504411; in the data active = inhibition above about 34%
HTRA1 inhibitor: HTRA1 (human) protease inhibition. recombinant HTRA1, FP-rhodamine activity-based probe, fluorescence polarization. Q92743. 0.5% of 340,000 active. inhibition, % at 5.96 µM; in the data active = inhibition above about 36%
Target sequence (Q92743 whole entry, looked up): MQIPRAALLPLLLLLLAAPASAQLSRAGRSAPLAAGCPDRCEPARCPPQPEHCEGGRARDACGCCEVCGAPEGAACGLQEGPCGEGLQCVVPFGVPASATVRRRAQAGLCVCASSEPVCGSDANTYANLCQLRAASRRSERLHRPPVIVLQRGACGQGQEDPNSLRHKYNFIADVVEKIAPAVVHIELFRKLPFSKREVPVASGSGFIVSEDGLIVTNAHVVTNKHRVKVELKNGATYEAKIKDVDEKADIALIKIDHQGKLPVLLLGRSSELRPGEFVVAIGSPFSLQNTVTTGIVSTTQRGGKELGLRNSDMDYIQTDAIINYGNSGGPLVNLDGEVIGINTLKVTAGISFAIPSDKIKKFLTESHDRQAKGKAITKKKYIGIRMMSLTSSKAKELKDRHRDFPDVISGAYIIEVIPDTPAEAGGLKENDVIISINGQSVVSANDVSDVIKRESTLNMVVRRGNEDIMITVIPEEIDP
ABHD4 inh: inhibitors of mouse ABHD4. 0.54% of 370,000 active. inhibition, % at 8.92 µM. AID 720543. Q8VD66. purified mABHD4, FP-Rh probe fluorescence polarization;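 active = inhibition exceeding the mean over every tested compound plus 3 SD, cut at about 30% in these data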
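Assay system: wild-type mouse ABHD4 protein; compound: single nominal dose of 8.92 µM, 0.89% DMSO final; schedule: 45 min + 60 min at 25 °C; measured by: FP readout, ex 525 nm / em 598 nm; evaluation: % inhibition of FP-Rh probe binding versus controls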
mABHD4 conf: ABHD4 (mouse) inhibition, FP confirmation | inhibition, % at 8.92 µM | 55% of 1,800 active | purified mABHD4, FP-Rh probe fluorescence polarization | shares compounds with ABHD4 inh;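 active = mean inhibition across replicates above the hit cutoff set in the primary screen, cut at about 30% in these data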
A number is an active result; . = inactive; / = no result given; + = active, no number. A selection: hits, their analogues and other compounds. The true share with any hit is near 1.5%.

SMILES	TCR CD3 inh	SIAE primary	DAGLB inh	HTRA1 inhibitor	ABHD4 inh	mABHD4 conf
C/C(=N\Nc1ccc(C(=O)O)cc1)c1ccc2c(c1)Nc1ccccc1S2	.	.	.	.	43.4	77.4
FC(F)(F)c1ccccc1Cn1ccc2ccc(-c3ccc4ccn(Cc5ccccc5C(F)(F)F)c4c3)cc21	/	.	/	/	.	/
CCN(CC)c1ccc(C(=O)NNC(=O)C2CSC3(C)CCC(=O)N23)cc1 (configuration not stated)	.	.	.	.	39.2	.
NCCOc1ccc(C23CC4CC(CC(C4)C2)C3)cc1	.	.	.	.	31.7	37.4
COCCN1C(=O)C2=C(C1=O)C1N(C)c3ccccc3[C@@]13C[C@@H](CO)N(S(=O)(=O)c1ccc(OC)cc1)C3=N2 (some centres not stated)	/	.	/	/	.	/
Cc1cc(C(=O)O)cc(S(=O)(=O)Nc2ccccc2C(=O)NC(C)c2ccccc2)c1C (configuration not stated)	.	.	.	.	33.9	.
C[C@@H]1ON(C)[C@H]2C[C@H]3c4[nH]c5c(-c6ccccc6F)cccc5c4CCN3C(=O)[C@@H]12	.	.	/	/	.	/
CCOC(=O)Cc1csc(NC(=O)c2sc3nc4ccc(C)cc4cc3c2N)n1	.	.	.	.	35.6	.
COc1ccc(-n2sc3c(c2=S)-c2cc(OC)ccc2NC3(C)C)cc1	.	.	.	.	.	/
O=C(O)C1Cn2c(nc3c(c2=O)C2(CCCC2)Cc2ccccc2-3)S1 (configuration not stated)	.	.	.	.	41.6	41.6
CN(C)c1ccc(O)c2c1CC1CC3[C@@H](N(C)C)C(=O)C(C(N)=O)C(=O)[C@]3(O)C(=O)C1C2=O (some centres not stated)	.	.	.	.	61.1	.
CC(=O)N1N=C(c2cccc(O)c2)CC1c1cccs1 (configuration not stated)	.	.	.	.	35.6	.
C/C(=N\Nc1cccc(C(=O)O)c1)c1cc2ccccc2o1	.	.	.	.	32.1	30.2
O=C(N[C@H](Cc1ccccc1)C(=O)N(CCC1=CCCCC1)CC1CC1)[C@H]1O[C@@H](n2ccc(=O)[nH]c2=O)[C@H](O)[C@@H]1O	.	.	/	/	.	/
CCN(CC(=O)Nc1ccc(NC(C)=O)cc1)C(=O)Cc1cccc2ccccc12	.	.	.	.	.	/
O=C(O)c1cccc(-c2ccc(/C=N/Nc3ccc([N+](=O)[O-])cc3)o2)c1	.	.	.	.	38.7	52.7
COc1ccc(CN2CCC(CNC(=O)NC3CCC(C)CC3)CC2)cc1 (configuration not stated)	/	.	/	/	.	/
CN(C(=O)CSc1ncnc2c(-c3cccs3)nsc12)C1CCCCC1	.	.	/	/	.	/
COc1cc(Cl)ccc1OCc1cc(C(=O)N2C[C@]3(C)C[C@H]2CC(C)(C)C3)no1	.	.	.	.	32.4	.
COc1ccc(NS(=O)(=O)c2cc(N)ccc2N2CCCC2)cc1	.	.	.	.	39.5	32.5
C[C@]12Cc3ccccc3C1CC1=N[C@@H](c3ccc(C(F)(F)F)cc3)O[C@@]13C[C@@H]2C(=O)N3Cc1ccncc1 (some centres not stated)	.	.	/	/	.	/
CCCCNC(=O)C[C@H]1C(=O)N(CCCOC)C2=CCCCC[C@]21C(=O)OC	/	.	/	/	.	/
Cc1ccc2nc(-c3cccc(Br)c3)c(Cc3ccsc3)n2c1	.	.	/	/	.	/
Cc1ccc(S(=O)(=O)/N=C2\C=C(NS(=O)(=O)c3ccccc3)C(=O)c3ccccc32)c(C)c1	.	.	.	.	49.8	35.6
O=C1C=C(Nc2ccccc2C(=O)O)c2ccccc2C1=O	.	.	.	.	44.0	53.0
SMILES	TCR CD3 inh	SIAE primary	DAGLB inh	HTRA1 inhibitor	ABHD4 inh	mABHD4 conf
O=C1C(SCCO)=C(SCCO)C(=O)c2ccccc21	.	.	.	.	.	/
Oc1ccc2ccccc2c1C=NNc1ccccn1	.	.	.	.	35.5	.
COc1cccc2c(=O)c3c([nH]c12)OC(C)(C)C3	.	.	.	.	.	/
COC(=O)c1cc2c(c3c4cc(C)ccc4n(S(=O)(=O)c4ccccc4)c13)C(=O)N(Cc1ccc(C(F)(F)F)cc1)C2	.	.	/	/	.	/
CN(C)c1ccc(O)c2c1CC1CC3C(N(C)C)C(=O)C(C(N)=O)=C(O)[C@@]3(O)C(=O)C1=C2O (some centres not stated)	.	.	.	.	59.8	.
CCOC(=O)c1cccc(NC(=O)CN(C)S(=O)(=O)c2ccc(C)c(C)c2)c1	/	.	/	/	.	/
COCc1cc(=O)n2[nH]c(-c3ccco3)cc2n1	.	.	.	.	.	/
O=Nc1ccccn1	.	.	/	/	.	/
COc1ccc(CN2CCC(N3CC(C)OC(C)C3)CC2)c(OC)c1OC (configuration not stated)	.	.	.	.	32.2	.
O=C(O)c1ccc(NCCC2=CCCCC2)c([N+](=O)[O-])c1	.	.	.	.	41.3	45.5
CC(=O)N=c1sc2nc3ccccc3nc2n1N(C(C)=O)C(C)=O	.	.	.	.	35.4	.
O=C(COc1ccccc1)N=C1SC2CS(=O)(=O)CC2N1c1ccc(F)cc1 (configuration not stated)	.	.	.	.	33.8	.
COCc1cc(=O)n2[nH]cc(-c3ccccc3)c2n1	.	.	.	.	.	/
O=C(C1CCCCC1)N1CCN(c2ccccc2F)CC1	.	.	.	.	44.9	.
CCN(CC)C(=O)CSc1nc2ccccc2c(=O)n1-c1cccc(OC)c1	.	.	.	.	.	/
CC(C)(C)n1nc(C2CC2)c(Br)c1NC(=O)c1ccc(Cl)cc1	.	.	/	/	.	/
COc1cccc(C2CC(c3cccc(NS(C)(=O)=O)c3)=NN2C(=O)c2ccccc2)c1OC (configuration not stated)	.	.	.	.	34.3	30.9
CC(C)[C@H]1/C(=C/C2CC2)N2C(=O)C[C@H](c3ccccc3)N=C2N1C	/	.	/	/	.	/
FC(F)(F)Oc1cccc(Cn2ccc3ccc(-c4ccc5ccn(Cc6cccc(OC(F)(F)F)c6)c5c4)cc32)c1	/	.	/	/	.	/
COC(=O)c1c(-c2ccc(OC)cc2)c2c(c3c4cc(OC)ccc4n(C(=O)c4ccccc4)c13)C(=O)N(C)C2	.	.	/	/	.	/
O=C(OC1CC2CCC(C1)[N+]21CCCC1)C(O)(c1ccccc1)c1ccccc1 (configuration not stated)	/	.	/	/	.	/
C=CCN(c1ccccc1C(=O)O)S(=O)(=O)c1ccc(NC(=O)OC)cc1	.	.	.	.	34.6	.
Cc1[nH]c2ccccc2c1C1=CC(=O)C=CC1=O	.	.	.	.	77.8	80.7
Cc1ccc(N=Nc2cc(C)ccc2O)c(C)c1	.	.	.	.	.	/
Cc1cccc(N2CCN(C(C(=O)NCc3ccccc3)c3ccc(F)cc3)CC2)c1C (configuration not stated)	.	.	/	/	.	/
Cc1ccc(S(=O)(=O)N2[C@@H](c3ccccc3F)C(C(=O)O)=CC[C@H]2c2ccc(C(C)C)cc2)cc1	.	.	.	.	32.8	.
O=C(CN(CCc1ccccc1)S(=O)(=O)c1ccc(Cl)s1)N1CCOCC1	/	.	/	/	.	/
NC(=O)COC(=O)CCCc1nc2ccccc2s1	.	.	.	.	.	/
O=C(O)c1cc(N=Nc2c(O)ccc3ccccc23)cc(C(=O)O)c1	.	.	.	.	.	/
CCCCCNC(=O)c1ccc2c(=O)[nH]c3c(C(=O)NCC4CCCO4)sc(=S)n3c2c1 (configuration not stated)	.	.	.	.	32.3	40.1
